Source: PubChem
Runt-SMMHC FRET: Runt domain-CBFb-SMMHC interaction inhibition. inhibition, % at 20 µM. 220,000 tested, 0.74% active. Cerulean-Runt/Venus-CBFb-SMMHC FRET ratio 530/480, 1 h. Q01196+Q13951;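 active = mean inhibition across duplicate retests at 20 µM reaching about 50%, limit read from the data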;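 note: inhibitors lower the FRET ratio by blocking Runt binding to CBFb-SMMHC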
Target sequence (Q01196 whole entry, looked up, the tested form may be a part): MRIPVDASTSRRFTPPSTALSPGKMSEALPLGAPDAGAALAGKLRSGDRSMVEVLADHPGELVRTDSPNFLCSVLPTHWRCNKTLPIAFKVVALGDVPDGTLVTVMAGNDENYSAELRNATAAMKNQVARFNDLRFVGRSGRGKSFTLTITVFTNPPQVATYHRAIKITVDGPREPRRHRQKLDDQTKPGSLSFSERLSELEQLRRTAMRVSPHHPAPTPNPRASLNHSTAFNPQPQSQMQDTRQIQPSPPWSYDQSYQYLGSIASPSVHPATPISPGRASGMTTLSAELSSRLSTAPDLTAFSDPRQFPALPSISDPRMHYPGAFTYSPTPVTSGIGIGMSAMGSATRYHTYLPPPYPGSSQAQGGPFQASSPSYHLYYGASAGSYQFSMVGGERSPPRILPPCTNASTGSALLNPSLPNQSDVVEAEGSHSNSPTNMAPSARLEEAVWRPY
Target sequence (Q13951 whole entry, looked up, the tested form may be a part): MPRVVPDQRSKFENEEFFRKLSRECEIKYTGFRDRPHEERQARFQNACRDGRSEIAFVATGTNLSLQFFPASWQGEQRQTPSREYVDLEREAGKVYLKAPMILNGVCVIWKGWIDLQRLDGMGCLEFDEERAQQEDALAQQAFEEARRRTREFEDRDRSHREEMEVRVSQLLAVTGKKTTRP
Runt-CBFb FRET: Runt domain-CBFb interaction inhibition. Cerulean-Runt/Venus-CBFb FRET ratio 530/480, 1 h. inhibition, % at 20 µM. 220,000 tested, 0.46% active;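 active = inhibition over about 50% at 20 µM in the single-dose screen, limit read from the data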
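System: Cerulean-labeled Runt domain protein | Quantity: 100 nM of each labeled protein | Schedule: 1 h compound exposure, room temperature | Detection: Fluorescence energy transfer, 422 nm excitation, 530/480 nm emission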
EBV gp42 inh: EBV gp42 inhibition; Q1HVG2; Fluorescence polarization binding assay, mP read-out; inhibition, % (tested at 21.74 µM); 220,000 tested, 0.42% active
MEX-5 binding: C. elegans MEX-5 TCR-2 RNA binding activity; Q9XUB2; AID 1832; MEX-5/FITC-TCR2 RNA binding, fluorescence polarization; active compounds read low; 300,000 tested, 0.38% active; activity score (negative = inhibition of binding), % at 10 µM;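 active = inhibition past about -25% in most replicates, and total fluorescence under double the plate's negative control median, limit read from the data; inconclusive = replicates evenly split on the limit, or fluorescence at least double controls; inactive = too little inhibition in most replicates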
RanGTP-Imp inh: inhibitors of RanGTP-importin-beta interaction, primary screen, biochemical, FRET, CFP-Ran, YFP-importin-beta, homogeneous; cell-free CFP-Ran/YFP-importin-beta FRET ratio; inhibition, % (no concentration beside the values); 300,000 tested, 1.1% active; AID 2216;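 active = more than half of the replicate wells show a fall in the fluorescence ratio signal beyond about 16%, limit read from the data, passing the limit was not always enough; inconclusive = exactly half of the replicate wells pass the set limit; inactive = fewer than half of replicates pass the limit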
PKD1 inh: PKD1 (human) kinase inhibition; PKD1 kinase fluorescence polarization assay; inhibition, % (test concentration not listed); 200,000 tested, 0.056% active; AID 797
RUNX1 CBFb TR: disrupts human RUNX1 Runt domain binding to CBFb; AID 1502; shares compounds with Runt-CBFb FRET; TR-FRET RUNX1 Runt domain-CBFb binding; inhibition, % at 20 µM; 480 tested, 20% active; in the data active = inhibition above about 40%
YIC counter: counter-screen YIC FRET for RanGTP-importin-beta inhibitors; IC50, µM; AID 435026; Purified YIC probe, intramolecular FRET ratio YFP/CFP; shares compounds with RanGTP-Imp inh; 1,000 tested, 40% active;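 active = fitted half-maximal inhibitory concentration no more than tenfold above the top dose tested; inconclusive = flat fit with 30 to 70% activity, or poor fit; inactive = half-maximal concentration beyond tenfold above the top dose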
Each line names hits and unclear results; the compound was inactive in the other large screens (follow-up assays come after a bar, where shown). Shown are actives, neighbours in structure and some others; about 2% of the full set was active somewhere. Cut-off read from the data, not from the text of the source, unless noted: active = inhibition above about 50%; inactive = the rest.

Cc1cc(C=C(C#N)C#N)ccc1N1CCCC1	RanGTP-Imp inh 31 | YIC counter inactive
Nc1c(C(=O)OC2CCCCC2)c2nc3ccccc3nc2n1CC1CCCO1 (stereo not drawn)	Runt-SMMHC FRET 106, Runt-CBFb FRET 54, RanGTP-Imp inh 23 (no result: EBV gp42 inh) | RUNX1 CBFb TR inactive | YIC counter 27
Cc1cccc(C)c1N1CCN(c2c(C)cccc2C)CC1	none (no result: Runt-SMMHC FRET, Runt-CBFb FRET, EBV gp42 inh, PKD1 inh)
CC(C)(C)c1cc([N+](=O)[O-])cc(C(C)(C)C)c1O	none
CC(Cc1ccccc1)N1C(=O)c2ccccc2C1=O (stereo not drawn)	none (no result: Runt-SMMHC FRET, Runt-CBFb FRET, EBV gp42 inh, PKD1 inh)
CN1C(=O)C(=Cc2ccc(N3CCCCCC3)cc2)C(=O)N(C)C1=O	EBV gp42 inh 84 (no result: PKD1 inh)
O=C1NC(=S)N(Cc2ccco2)C(=O)/C1=C\c1cccs1	EBV gp42 inh 72 (no result: MEX-5 binding, RanGTP-Imp inh)
CN1C[C@H](CO)C=C2c3cccc4[nH]cc(c34)C[C@H]21	EBV gp42 inh 58, MEX-5 binding inconclusive
O=C1NC(=S)NC(=O)C1=Cc1cccn1-c1ccc(O)cc1	Runt-CBFb FRET 57 | RUNX1 CBFb TR 90
Cc1c(C)c2ccc(OCC(=O)N3C[C@H]4C[C@@H](C3)c3cccc(=O)n3C4)cc2oc1=O	none (no result: Runt-SMMHC FRET, Runt-CBFb FRET, EBV gp42 inh, PKD1 inh)
CN1CCCN(c2ccc([N+](=O)[O-])nc2)CC1	none (no result: Runt-SMMHC FRET, Runt-CBFb FRET, EBV gp42 inh, PKD1 inh)
CC(=O)N1CN2CN(C(C)=O)CC(C(=O)c3ccccc3)(C2)C1	RanGTP-Imp inh 21 | YIC counter inactive
COc1ccccc1N1CCN(C2CCCN(C(=O)COc3ccccc3Cl)C2)CC1 (stereo not drawn)	none (no result: Runt-SMMHC FRET, Runt-CBFb FRET, EBV gp42 inh, PKD1 inh)
O=C1NC(=S)N(c2ccccc2)C(=O)/C1=C/c1ccco1	MEX-5 binding -93 (no result: Runt-SMMHC FRET, Runt-CBFb FRET, EBV gp42 inh, PKD1 inh)
CCN1/C(=C\C=C\C2=[N+](CC)c3ccccc3C2(C)C)C(C)(C)c2ccccc21	MEX-5 binding inconclusive, RanGTP-Imp inh 27 | YIC counter 30
CC1CCCN(c2ccc(C(=O)N3CCC4(CC3)OCCO4)cc2[N+](=O)[O-])C1 (stereo not drawn)	none
CCCN1CCC(NC2CCC(O)CC2)CC1 (stereo not drawn)	none (no result: Runt-SMMHC FRET, Runt-CBFb FRET, EBV gp42 inh, PKD1 inh)
C=C1C2[C@H](OC(C)=O)[C@@H]3CC(=O)[C@]4(C)OC[C@@]3(C)[C@@]4(O)[C@@H](OC(C)=O)[C@H](OC(C)=O)[C@@]2(COC(=O)c2ccccc2)[C@@H](OC(C)=O)C[C@@H]1O (stereo partly drawn)	none (no result: Runt-SMMHC FRET, Runt-CBFb FRET, EBV gp42 inh, PKD1 inh)
COc1ccccc1C1CC2CCC(C1OC(C)=O)N2Cc1ccccc1 (stereo not drawn)	none (no result: Runt-SMMHC FRET, Runt-CBFb FRET, EBV gp42 inh, PKD1 inh)
CN(CC#CCN1CCCC1)C(=O)c1cccc(Cl)c1	none (no result: Runt-SMMHC FRET, Runt-CBFb FRET, EBV gp42 inh, PKD1 inh)
COCCOC(=O)c1c(N)n(Cc2ccccc2)c2nc3ccccc3nc12	Runt-SMMHC FRET 108, Runt-CBFb FRET 51, RanGTP-Imp inh 19 (no result: MEX-5 binding) | RUNX1 CBFb TR inactive | YIC counter 46
COc1nc(C)nc(NC(=O)NS(=O)(=O)c2ccccc2Cl)n1	none (no result: Runt-SMMHC FRET, Runt-CBFb FRET, EBV gp42 inh, PKD1 inh)
CN1CC2=CC(O)CC3Oc4c(O)ccc(c4[C@]23C)C1 (stereo partly drawn)	RanGTP-Imp inh 26 (no result: Runt-SMMHC FRET, Runt-CBFb FRET, EBV gp42 inh, PKD1 inh) | YIC counter inactive
CCCCNC(=O)c1c(N)n(Cc2ccc3c(c2)OCO3)c2nc3ccccc3nc12	RanGTP-Imp inh 32 | YIC counter 3.1
CCOCCCn1c(N)c(C(=O)Nc2sc3c(c2C(=O)OC)CCCC3)c2nc3ccccc3nc21	Runt-SMMHC FRET 137
O=C1NC(=O)N(Cc2ccc(F)cc2)C(=O)/C1=C\c1ccc(N2CCCC2)cc1	none (no result: PKD1 inh)
CC(C)n1c(O)c(C2c3cc(Cl)ccc3Oc3[nH]c(=O)n(C(C)C)c(=O)c32)c(=O)[nH]c1=O (stereo not drawn)	Runt-SMMHC FRET 75, Runt-CBFb FRET 60, RanGTP-Imp inh 22 (no result: PKD1 inh) | RUNX1 CBFb TR inactive | YIC counter inactive
O=C(NC(=S)N1C[C@H]2C[C@H](C1)c1cccc(=O)n1C2)c1ccc(Cl)cc1Cl	none (no result: Runt-SMMHC FRET, Runt-CBFb FRET, EBV gp42 inh, PKD1 inh)
C=CCN1CCc2cccc3c2[C@H]1Cc1ccc(O)c(O)c1-3	RanGTP-Imp inh 19 (no result: Runt-SMMHC FRET, Runt-CBFb FRET, EBV gp42 inh, PKD1 inh) | YIC counter inactive
CC(C)CCn1c(=O)c(C(=O)NCc2ccc3c(c2)OCO3)c(O)c2ccccc21	none (no result: Runt-SMMHC FRET, Runt-CBFb FRET, EBV gp42 inh, PKD1 inh)
CC(C)OC(=O)c1c(N)n(CC2CCCO2)c2nc3ccccc3nc12 (stereo not drawn)	Runt-SMMHC FRET 92, Runt-CBFb FRET 72, RanGTP-Imp inh 24 | YIC counter 20
CCC[N+]12CCC(CC1)C(=C(c1ccccc1)c1ccccc1)C2	Runt-CBFb FRET 52 | RUNX1 CBFb TR inactive
CC(=O)N1CN2CN(C(C)=O)CC(C(=O)c3ccc([N+](=O)[O-])cc3)(C2)C1	none
O=C(Nc1cccc(OC(=O)N2CCOCC2)c1)N1CCOCC1	none
CCOC(=O)C1CCCN(c2ccc([N+](=O)[O-])c3nonc23)C1 (stereo not drawn)	EBV gp42 inh 127, MEX-5 binding inconclusive
O=C(Nc1cccc(OC(=O)N2CCCCC2)c1)N1CCCCC1	RanGTP-Imp inh 21 | YIC counter inactive
CC[n+]1c(/C=C/N(C)c2ccccc2)sc2ccc(Cl)cc21	Runt-CBFb FRET 55, RanGTP-Imp inh inconclusive | RUNX1 CBFb TR inactive
CCCCn1c(N)c(C(=O)OCCOC)c2nc3ccccc3nc21	Runt-SMMHC FRET 107, Runt-CBFb FRET 62, RanGTP-Imp inh inconclusive (no result: PKD1 inh) | RUNX1 CBFb TR inactive
CCOc1cc2c(cc1OCC)-n1cccc1C(c1ccccc1F)NC2 (stereo not drawn)	none (no result: Runt-SMMHC FRET, Runt-CBFb FRET, EBV gp42 inh, PKD1 inh)
CC(=O)c1c(O)n(-c2cccc(Cl)c2)c(=O)[nH]c1=O (tested in a mixture with another compound)	none (no result: PKD1 inh)
CCCCCCOC(=O)c1ccccc1N	none
CCOC(=O)c1c(NC(=O)c2c(N)n(CCCOC)c3nc4ccccc4nc23)sc2c1CCCC2	Runt-SMMHC FRET 101, Runt-CBFb FRET 69
